Screening data from PubChem.
SR-BI uptake up = activators of SR-BI mediated DiI-HDL uptake, primary screen, ldlA[mSR-BI] CHO cells, DiI fluorescence; 3 h; 100 = double the neutral-control signal; activation, % at 12.5 µM; 0.096% of 320,000 active;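 active = mean replicate activation of at least 60% and every replicate at or above 60%; inconclusive = mean or all-replicate condition met, but not both; inactive = mean below 60% and not all replicates reaching 60%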
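Test system: SR-BI-overexpressing, LDLR-lacking CHO cells; Medium: Ham's F12 with 0.5% BSA, HEPES 25 mM, pH 7.4; Schedule: 3 h, 37 °C; Technique: bottom-read fluorescence, 550/595 nm.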
DNA FID counter = compounds displacing fluorescent DNA intercalator, primary screen, artefact control for HCV NS3 helicase inhibitor project, biochemical, FID fluorescence. 0.17% of 290,000 active. DNA fluorescent intercalator displacement. inhibition, % at 7.9 µM; in the data active = inhibition above about 37%;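 also: higher means more ethidium bromide displaced from hairpin DNA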
ANO1 activ = TMEM16A chloride channel activators or potentiators, primary screen, cell-based, HTS; Anoctamin-1 (Mus musculus), Q8BHY3; HEK293 TMEM16A/YFP-H148Q/I152L, iodide quench fluorescence; stronger effect = lower value; B-score at 10 µM; 0.3% of 340,000 active; AID 623877, 2012;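 active = fluorescence-ratio B-score plate-corrected deviation score at least 3 library SD below zero, with starting fluorescence score within 5 deviations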;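 also: channel opened by trigger with iodide after compound preincubation; score built on the fluorescence ratio of max minus min over baseline; more negative score means more quench and so TMEM16A activation or potentiation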
ANO1 block = TMEM16A chloride channel inhibitors, primary screen, cell-based, HTS | AID 588511, 2011 | 1.2% of 310,000 active | normalized B-score (activity score, 25-100; higher = stronger inhibition) at 10 µM | HEK293 TMEM16A/YFP iodide influx fluorescence, ionomycin;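 active = ratio plate-corrected score three or more library SD toward inhibition, starting fluorescence score within five deviations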;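 also: score derived from kinetic fluorescence span divided by baseline fluorescence per well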
Kir21 inh = inhibitors of mouse Kir2.1 inward-rectifier potassium channel | Inward rectifier potassium channel 2 (Mus musculus), P35561 | HEK293-Kir2.1, FluxOR thallium flux fluorescence; stronger effect = lower value | B-score at 10 µM | 0.85% of 310,000 active;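 active = fluorescence ratio B-score at or below minus 3 SD of library scores, with starting-brightness B-score within 2 SD, cut at about -4.2 in these data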;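 also: channel flux triggered by added potassium and thallium sulfate stimulus; B-score of peak minus minimum fluorescence over baseline after thallium stimulus; more negative B-score means stronger Kir2.1 block with less thallium influx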
SR-BI HDL uptake = inhibitors of SR-BI mediated HDL lipid uptake, primary screen, ldlA[mSR-BI] cells, fluorescence, single point; Scavenger receptor class B member 1 (Mus musculus), Q61009; ldlA[mSR-BI] CHO cells, DiI-HDL uptake fluorescence, 3 h; inhibition, % at 12.5 µM; 0.96% of 320,000 active; AID 488896, 2010;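 active = mean replicate inhibition of at least 70% and a set share of replicates each scoring 70 or more; inconclusive = meets just one of the two criteria; inactive = fails both criteria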
hERG ctr = hERG channel inhibition, counter-screen for Kir2.1 inhibitor project, cell-based, thallium flux; shares compounds with Kir21 inh; hERG-expressing cells; inhibition, % at 10 µM; 20% of 320 active; AID 2236, 2010;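 also: host cells are CHO cells stably expressing hERG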
KCNK9 inh = KCNK9 channel inhibition, selectivity assay for Kir2.1 inhibitor project, cell-based | shares compounds with Kir21 inh | KCNK9-expressing cells, ion flux inhibition | inhibition, % at 10 µM | 5% of 320 active
Kir21 ephys inh = mouse Kir2.1 channel blockers, Kir2.1 inhibitor project, cell-based, secondary, automated electrophysiology; shares compounds with Kir21 inh; Kir2.1 cells, automated patch-clamp current inhibition; inhibition, % at 25 µM; 71% of 320 active; AID 463252, 2010
DiI quench = counter-screen for SR-BI lipid transfer inhibitors: DiI fluorescence quenchers. shares compounds with SR-BI HDL uptake. cell-free DiI-HDL fluorescence quenching, 30 min. AC50, µM (highest dose often 35 µM). 20% of 470 active. AID 540326;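 active = quenching, a falling signal, with AC50 below a set limit tied to the top valid dose, actives reach about 32 µM in these data; inconclusive = no clear call, values can overlap the other calls; inactive = rising signal, and the rest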
TMEM16A reconf = TMEM16A chloride channel inhibitors, confirmation, cell-based, re-confirmation. shares compounds with ANO1 block. HEK293 TMEM16A/YFP-H148Q, iodide quench fluorescence; ionomycin added to raise cell calcium. inhibition, % at 10 µM. 39% of 2,300 active;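 active = mean duplicate percent inhibition, scaled so buffer wells are 0 and the reference blocker 100, over three buffer SD above buffer mean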
HEK293 Ca mobil = calcium mobilization in TMEM16A/YFP HEK293 cells, confirmation, counter-screen for TMEM16A inhibitor project. shares compounds with ANO1 block. Fluo4 calcium mobilization. calcium response (% of ionomycin), % at 10 µM. 2% of 2,300 active. AID 652231, 2013;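 active = duplicate-averaged calcium signal over 20% of the ionomycin maximum, relative to buffer baseline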;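 also: each well's signal is peak minus trough fluorescence divided by its pre-addition baseline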
Parental YFP cnt = iodide YFP quench changes in parental YFP-HEK293, counter-screen for TMEM16A inhibitor project, cell-based; shares compounds with ANO1 block; ionomycin; YFP ratio F(max-min)/F0 at 10 µM; 2,300 tested, under 10 active;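 active = yellow fluorescent protein signal ratio exceeding the buffer control mean by over 5 SD of those controls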;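 also: ratio is mean of duplicate wells from kinetic YFP trace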
ClC-1 inh = ClC-1 chloride channel inhibition, selectivity assay for TMEM16A inhibitor project, cell-based, voltage-dependent ClC-1; shares compounds with ANO1 block; CHO ClC-1-YFP, iodide influx fluorescence quench; iodide control reads 0, buffer control 100; ratio percent, % at 10 µM; 2,300 tested, under 10 active; AID 652236, 2013;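 active = duplicate-mean ratio percent above the mean of iodide-only control wells, which defines zero, plus 5 of their SD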;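 also: higher percent means stronger block of ClC-1 iodide influx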
Each line names hits and unclear results; the compound was inactive in the other large screens (follow-up assays come after a bar, where shown). Sampled rows, rich in hits. Any-hit rate of the full collection: about 3%. Unless noted, no rule for the calls is given here.

CC(=NCCc1c[nH]c2ccccc12)c1c(O)n(Cc2ccccc2)c(=O)[nH]c1=O	ANO1 block 25 | TMEM16A reconf inactive | HEK293 Ca mobil 31% | Parental YFP cnt inactive | ClC-1 inh inactive
COc1cccc(CNCCc2ccccc2)c1OC	none
CC1C(=O)OC2CCN3CC4OC4(COC(=O)C(C)(O)C1(C)O)C23 (configuration not stated)	none (no result: DNA FID counter, ANO1 block, Kir21 inh)
Cc1ccc(N(C)C(=O)Oc2ccc(C(=O)c3ccc(Cl)cc3)cc2)cc1	ANO1 block 25 | TMEM16A reconf inactive | HEK293 Ca mobil inactive | Parental YFP cnt inactive | ClC-1 inh inactive
Cc1cc(-c2ccccc2)cc(-c2ccccc2)[n+]1CCc1ccccc1	ANO1 block 25, Kir21 inh -6.9 (no result: DNA FID counter)
CNC1(c2ccc(F)cc2)CCCCC1	SR-BI HDL uptake inconclusive (no result: DNA FID counter, ANO1 block, Kir21 inh) | DiI quench inactive
OC(Cn1c2ccccc2c2ccccc21)C[n+]1cccc2ccccc21 (configuration not stated)	Kir21 inh -5.2
C[C@]12CCC3C(C1CCC2=O)[C@H](O)C[C@H]1C[C@@H](O)CC[C@]31C (some centres not stated)	none (no result: DNA FID counter, ANO1 block, Kir21 inh)
Cc1ncc(CN2CCCC(C(=O)c3ccc(C(C)(C)C)cc3)C2)s1 (configuration not stated)	none
CC(=NCCN1CCOCC1)c1c(O)n(Cc2ccccc2)c(=O)[nH]c1=O	none
CCC(=NCCc1c[nH]c2ccccc12)c1c(O)n(C)c(=O)n(C)c1=O	ANO1 block 100 | TMEM16A reconf 19% | HEK293 Ca mobil inactive | Parental YFP cnt inactive | ClC-1 inh inactive
CN1CCN(c2ccc([N+](=O)[O-])c(NCc3ccco3)c2)CC1	none
COc1ccc(CNCCc2ccc3c(c2)OCO3)cc1Br	Kir21 inh -12 | hERG ctr 46% | KCNK9 inh inactive | Kir21 ephys inh 82%
COc1ccc(NS(=O)(=O)c2ccc(OCC(=O)N3CCN(C)CC3)cc2)cc1Cl	none
CCOc1ccc(-c2cc(C)[n+](CCc3ccc(OC)c(OC)c3)c(-c3ccc(OCC)cc3)c2)cc1	ANO1 block 25
COc1ccc(CN2CCCC(C(=O)c3sccc3C)C2)cc1O (configuration not stated)	Kir21 inh -6.2 | hERG ctr inactive | KCNK9 inh inactive | Kir21 ephys inh inactive
OC1(c2ccc(F)cc2)CCNC1 (configuration not stated)	none
CCOC(=O)C(O)(c1ccc(NC(=S)NC(=O)c2ccc(Cl)cc2Cl)c(C)c1)C(F)(F)F (configuration not stated)	ANO1 block 25 | TMEM16A reconf 54% | HEK293 Ca mobil inactive | Parental YFP cnt inactive | ClC-1 inh inactive
N#Cc1ccc(Nc2nc(-c3ccc(O)cc3O)cs2)cc1C(F)(F)F	SR-BI HDL uptake 103 (no result: DNA FID counter, ANO1 block, Kir21 inh) | DiI quench 4.3µM
O=[N+]([O-])c1ccc2nc(N3CCNCC3)ccc2c1	none (no result: SR-BI uptake up, DNA FID counter, ANO1 activ, SR-BI HDL uptake)
COc1cc(CN2CCCC(C(=O)c3sccc3C)C2)cc(OC)c1O (configuration not stated)	none
O=[N+]([O-])c1ccc(N2CCNCC2)cc1NCc1ccco1	Kir21 inh -4.4
COC(=O)C12OCC34C(CC5C(C)=C(O)C(=O)CC5(C)C3C(O)C1O)OC(=O)C(OC(=O)/C=C(\C)C(C)C)C24 (configuration not stated)	none (no result: DNA FID counter, ANO1 block, Kir21 inh)
O=c1cccc2n1CC1CC2CN(S(=O)(=O)c2cc(Cl)ccc2Cl)C1 (configuration not stated)	none | DiI quench inactive
COc1cccc(NP2(=O)OCC(C)([N+](=O)[O-])CO2)c1 (configuration not stated)	none (no result: DNA FID counter, ANO1 block, Kir21 inh)
COc1ccc(CNCCc2c[nH]c3ccccc23)c(OC)c1C	Kir21 inh -8.4 | hERG ctr inactive | KCNK9 inh inactive | Kir21 ephys inh 4.1%
COc1cc(C)c(CNCCc2c[nH]c3ccccc23)cc1C	Kir21 inh -6.9 (no result: SR-BI uptake up, SR-BI HDL uptake) | hERG ctr inactive | KCNK9 inh inactive | Kir21 ephys inh 9.0%
COc1ccc2ccccc2c1CNCCc1ccccc1	Kir21 inh -8.9 | hERG ctr inactive | KCNK9 inh inactive | Kir21 ephys inh 29%
CC(=O)Nc1ccc(C(c2c(O)c3ccccc3oc2=O)c2c(C)n(C)n(-c3ccccc3)c2=O)cc1 (configuration not stated)	none (no result: SR-BI uptake up, SR-BI HDL uptake)
